# Screens from PubChem.
# Env fusion inh: inhibitors of HIV Env-mediated cell fusion; 1.1% of 360,000 active; AID 651610; inhibition, % at 12.3 µM; HeLa-JRFL Env/CEM21 cell fusion, luciferase;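 active means mean replicate inhibition score of at least 50 and every replicate individually at or above 50; inconclusive means only one of the two criteria met; inactive means mean below 50 and not all replicates reaching 50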;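 further: 0% = plate neutral controls and 100% = maraviroc near 300 nM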
# FGF22 binding: shifts melting point of recombinant human FGF22; activity (Tm shift, normalised), % at 9.99 µM; recombinant FGF22 thermal shift, SYPRO orange fluorescence; percent of sucrose octasulfate shift, DMSO zero; 1.5% of 340,000 active; Q9HCT0; AID 651658;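 active means mean Tm shift, scaled 0 neutral to 100 positive control, at about 1.3% or above, every replicate too, limit read from the data; inconclusive means no clear call, values can overlap the other calls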
# Target sequence (Q9HCT0 whole entry, looked up): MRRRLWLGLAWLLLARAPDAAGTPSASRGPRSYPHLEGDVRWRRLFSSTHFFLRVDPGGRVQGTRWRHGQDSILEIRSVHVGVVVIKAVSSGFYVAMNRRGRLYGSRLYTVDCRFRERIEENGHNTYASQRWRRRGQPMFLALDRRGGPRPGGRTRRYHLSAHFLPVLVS
# Cneo AK release: causes C. neoformans cell lysis. adenylate kinase release luminescence, 4 h; normalised: neutral wells 0, clomiphene wells 100. lysis activity, % at 15 µM. 0.2% of 360,000 active;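 active means mean lysis activity across replicates of at least 80%, whatever share of replicates individually reach that level; inactive means mean lysis activity below 80%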
#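 Test system: log-phase Cryptococcus neoformans yeast cells; Quantity: yeast cell density of 5 × 10^6 cells/mL; Buffer or medium: YPD; Doses: single compound concentration per well; Timing: 4 h at 37 °C static, read 1 h later; Measured by: AK luminescence; Read-out basis: lysis from increased AK signal; Control set: Clomiphene as positive control.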
# PGC1a acetyl inh: modulators of PGC1a acetylation. U2OS PGC1a acetylation, AlphaScreen anti-acetyl-lysine; with virally co-expressed GCN5 acetyltransferase. inhibition, % at 15.6 µM. 0.17% of 350,000 active. AID 651687;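 active means every replicate shows inhibition of at least 40%; inconclusive means mean inhibition at least 40% but some replicate below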;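 further: 0% = neutral control wells and 100% = positive control wells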
# Ecoli rRNA inh: selective bacterial rRNA inhibition in E. coli; AID 720706; E. coli WT GFP vs humanized-ribosome RFP mutants, fluorescence, 24 h; stronger effect = lower value; DMSO median 0, no signal -100; GFP signal change (wild-type ribosome), % (concentration not given with the values); 1.6% of 350,000 active;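 active means significant combined selectivity score with lowered wild-type GFP, culture density cut under 30%, mutant RFP and density less affected; inactive means any of these conditions unmet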
# ERAP1 inh: blocks human ERAP1 aminopeptidase activity. Q9NZ08. recombinant ERAP1, Leu-AMC fluorescence, 60 min. inhibition, % at 10.7 µM. 0.15% of 340,000 active. AID 652197;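 active means mean replicate inhibition of at least 30%, or all replicates individually reaching that 30% level; inactive means mean below 30% and not every replicate reaching it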;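 further: 0% = neutral control wells and 100% = L-leucinethiol positive control wells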
# The depositor's hits bear a star; i = inactive; ? = inconclusive; nt = no result shown; [ ] = another dose, or the depositor's remark. Hits are enriched below; roughly 3.5% of the tested compounds scored in any of these assays.
SMILES,Env fusion inh,FGF22 binding,Cneo AK release,PGC1a acetyl inh,Ecoli rRNA inh,ERAP1 inh
Cc1nc(-c2cccc(NC(=O)c3cccc(S(=O)(=O)N4CCCC4)c3)c2)cs1,3,0,1,-1,-29*,0
Cc1ccc(S(=O)(=O)N2CCN(Cc3cccc(F)c3)CC2)cc1,14,0,-5,9,-28*,5
CN1CCN(CC#CCn2c3ccccc3c3ccccc32)CC1,nt,0,2,-14,-34*,-2
CO[C@@H]1CN(C)C(=O)c2cc(NC(=O)c3ccccc3F)ccc2OC[C@@H](C)N(C(C)=O)C[C@H]1C,5[16.7 µM],0,49,14,0,0
CCOC(=O)C1CCCN(CC(=O)Nc2c(C(=O)OC)[nH]c3ccccc23)C1 (stereo not given),-115,nt,1,2,nt,nt
O=C(N/N=C/c1cc([N+](=O)[O-])ccc1Cl)c1cnccn1,-16,43*,3,-3,14,-4
Cc1cc(C)nc(N2CCC(C(=O)NCc3ccco3)CC2)n1,-54,nt,1,95*,nt,nt
COc1cc(C(=O)N2CCc3ccccc32)ccc1OCc1c(C)noc1C,19,0,6,6,-5,-2
FC(F)(F)c1nc(N2CCCC2)ncc1-c1nnnn1-c1ccc(Cl)cc1,58*,nt,nt,nt,nt,nt
CCN1C(=O)[C@@H]2[C@@H](c3ccc(-c4ccc(OC)cc4)cc3)N3CCC[C@@]3(C(=O)OC)[C@@H]2C1=O,nt,44*,0,-6,1,8
N#Cc1cccc(C#N)c1NCC1CCCO1 (stereo not given),2,0,-2,43*,2,5
Fc1ccccc1-c1cc2ccccc2cn1,nt,44*,5,nt,8,2
Cc1nnc(N2C(=O)C(O)=C(C(=O)c3ccco3)C2c2ccc(C(C)C)cc2)s1 (stereo not given),nt,nt,-7,-25,nt,nt
COc1ccc(CCNc2nc(=S)[nH]c3cc(OC)c(OC)cc23)cc1OC,26,43*,nt,nt,0,-3
O=C(CN1CCN(c2ncc(C(F)(F)F)cc2Cl)CC1)N1CCN(c2ncc(C(F)(F)F)cc2Cl)CC1,95*,nt,1,4,-5,10
c1ccc(CN2CCN(c3ncccn3)CC2)cc1,-2,0,3,3,9,-2
COc1ccc(/C=C/C(=O)Oc2cc(O)cc(O)c2)cc1,24,0,nt,nt,-7,2
O=c1[nH]c(=O)c2[nH]c(=S)n(-c3ccccc3)c2[nH]1,-2,-1,1,2,5,37*
O=C(O)C1CN(c2ncccc2[N+](=O)[O-])C1,-16,43*,-2,6,15,4
c1ccc2c(c1)CCc1ccccc1C2=C1CCNCC1,4,0,nt,-17,-36*,6
COc1cc(-c2c(-c3cc(OC)c(OC)c(OC)c3)noc2C)ccc1F,68*,0,nt,nt,-23,0
COc1cc(/C=N/NC(=O)Cc2ccccc2)ccc1Oc1ccc([N+](=O)[O-])cc1[N+](=O)[O-],-19,42,nt,nt,14,-4
COc1ccccc1Cn1c(=S)[nH]c2ccc(Br)cc2c1=O,3,0,2,-12,3,-1
O=C(/C=C/c1ccccc1)Nc1cc(NC(=O)/C=C/c2ccccc2)cc(C(=O)O)c1,1,0,0,-4,-28,4
Cc1cccc(NC(=S)N2CCN(C(=O)c3ccco3)CC2)c1C,5,0,0,nt,-13,3
SMILES,Env fusion inh,FGF22 binding,Cneo AK release,PGC1a acetyl inh,Ecoli rRNA inh,ERAP1 inh
COc1ccc(-c2csc(NC(=S)NC(=O)/C=C/c3ccco3)n2)cc1OC,nt,0,nt,-6,-14,-1
N#Cc1cc2ccc(N3CCOCC3)cc2cc1C#N,nt,0,-10,17,-34*,-6
O=C(NCc1ccc2c(c1)OCO2)c1cc(COc2c(F)cccc2F)on1,0,0,0,nt,-9,0
CCC(C)NCCOCCOc1ccc(Cl)c2ccccc12 (stereo not given),36,0,4,-3,-53*,5
Cc1ccccc1NC(=O)c1nn(C)c(C(=O)Nc2ccccc2C)c1[N+](=O)[O-],14,0,-6,14,2,0
CO[C@@H]1CN(C)C(=O)c2ccc(NC(=O)Nc3ccccc3)cc2OC[C@H](C)NC[C@@H]1C,nt,0,3,-8,-2,2
Fc1ccc(N2CCN(Cc3ccccn3)CC2)cc1,-1,44*,nt,4,9,-3
CCCCCN(C(=O)CCC(=O)OCC(=O)N(C)c1ccccc1)c1c(N)n(CCCC)c(=O)[nH]c1=O,16,0,0,nt,-5,-5
O=C(c1cccs1)N1CCN(Cc2cccc([N+](=O)[O-])c2)CC1,6,0,nt,nt,1,-1
N#C[C@@H]1[C@H](c2ccc(-c3cccc(F)c3)cc2)[C@H](CO)N1C(=O)NC1CCCC1,65*[16.7 µM],0,1,-5,-4,-1
COc1cc2cc(C(=O)N(C)Cc3ccccc3)[nH]c2cc1OC,-15,0,-1,3,13,-1
